Source: PubChem
Keap1 Nrf2 FP = disrupts human Keap1 binding to Nrf2 peptide | 340,000 compounds, 0.15% hits | inhibition, % at 9.4 µM | Keap1 Kelch-Nrf2 peptide fluorescence polarization, 1536-well | AID 504523 | Q14145; in the data active means inhibition above about 12%; inconclusive means no clear call, values can overlap the other calls; inactive means below about 7.3%;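 further: human Keap1 Kelch domain with fluorescein labeled Nrf2 9mer peptide probe; higher means more block of Keap1 binding to Nrf2 peptide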
GRK2 inh = blocks RNA aptamer binding to human GRK2; P25098; bead flow cytometry, FAM-aptamer displacement from GRK2; inhibition of aptamer binding, % at 10 µM; 330,000 compounds, 0.59% hits;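 active means inhibition of aptamer binding above 40%, roughly 3 SD of noise, on plates passing a quality check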;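 further: median bead fluorescence of bound FAM aptamer so fluorescent compounds give negative values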
MEX-5 binding = C. elegans MEX-5 TCR-2 RNA binding activity; activity score (negative = inhibition of binding), % at 10 µM; MEX-5/FITC-TCR2 RNA binding, fluorescence polarization; active compounds read low; Q9XUB2; AID 1832; 300,000 compounds, 0.38% hits;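 active means inhibition past about -25% in most replicates, and total fluorescence under double the plate's negative control median, limit read from the data; inconclusive means replicates evenly split on the limit, or fluorescence at least double controls; inactive means too little inhibition in most replicates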
Target sequence (Q9XUB2 whole entry, looked up): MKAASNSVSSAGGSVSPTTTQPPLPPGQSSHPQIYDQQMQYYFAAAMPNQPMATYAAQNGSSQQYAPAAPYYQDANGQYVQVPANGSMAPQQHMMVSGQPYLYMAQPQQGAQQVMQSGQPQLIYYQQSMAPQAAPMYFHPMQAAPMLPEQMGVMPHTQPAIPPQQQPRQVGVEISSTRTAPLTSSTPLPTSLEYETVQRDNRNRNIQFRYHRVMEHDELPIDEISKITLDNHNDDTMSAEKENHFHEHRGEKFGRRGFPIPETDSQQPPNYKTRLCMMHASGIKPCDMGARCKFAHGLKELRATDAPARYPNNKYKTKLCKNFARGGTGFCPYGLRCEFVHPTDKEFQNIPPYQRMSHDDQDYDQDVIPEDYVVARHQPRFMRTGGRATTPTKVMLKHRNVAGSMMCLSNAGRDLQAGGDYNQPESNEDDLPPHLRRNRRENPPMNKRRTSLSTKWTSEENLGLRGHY
LANA DNA inh = blocks KSHV LANA C-terminal domain binding to DNA; MBP-C-LANA/FAM-LBS DNA binding, fluorescence polarization; inhibition, % at 9 µM; 340,000 compounds, 0.078% hits;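 active means highest replicate inhibition at or above 60% at 9 µM, even if other replicates fall short; inactive means all replicates below 60% inhibition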
EBV gp42 block = blocks Epstein-Barr virus glycoprotein 42 binding; Q1HVG2; Fluorescence polarization binding assay, mP read-out; inhibition, % (tested at 21.74 µM); 220,000 compounds, 0.42% hits; in the data active means inhibition above about 50%
Target sequence (Q1HVG2 whole entry, looked up): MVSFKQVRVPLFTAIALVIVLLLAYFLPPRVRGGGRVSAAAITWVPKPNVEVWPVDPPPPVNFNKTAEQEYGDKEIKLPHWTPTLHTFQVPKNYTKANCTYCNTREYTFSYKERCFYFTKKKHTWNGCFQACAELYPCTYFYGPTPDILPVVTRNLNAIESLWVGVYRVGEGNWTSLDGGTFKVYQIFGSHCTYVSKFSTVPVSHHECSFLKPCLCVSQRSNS
T cell HTS = modulates CD8 T cell binding to vesicles; 330,000 compounds, 0.068% hits; 2C CD8+ T cell-vesicle binding, flow cytometry; active compounds read low; response (vesicle binding), % at 7 µM;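 active means response, share of CD8 T cells binding vesicles, and their 90th percentile fluorescence all below set limits, cut at about 80% in these data, passing the limit was not always enough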;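 further: values below 100% mean blocked vesicle binding to the CD8+ T cells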
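Assay system: 2C TCR transgenic mouse naive CD8+ T cells, MACS-purified | Read-out: CD8+ gate FL2 mean fluorescence as % of same-row positive control | Signal: High-throughput flow cytometry with anti-B7-1 and anti-CD8 staining | Timing: Binding step 1.5 h, 37 °C, antibody labelling 20 min, ice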
Of the large screens only hits and unclear results are named; the others gave an inactive call. Hits are enriched below; roughly 1.3% of the tested compounds scored in any of these assays.

COC(=O)C1=C(C)N=C2SC(C#N)=C(N)N2C1c1cccc(OC)c1 (stereo unspecified)	MEX-5 binding -28
CC(C)(C)C(=O)c1sc2nc(-c3cccs3)cc(C(F)(F)F)c2c1N	MEX-5 binding -74
O=C(CN1CCN(S(=O)(=O)c2ccccc2Cl)CC1)NCC1(N2CCOCC2)CCCCC1	none (no result: GRK2 inh, MEX-5 binding, EBV gp42 block, T cell HTS)
O=[N+]([O-])c1cccc(-c2noc3c2-c2nc(Cc4cccc5ccccc45)sc2CC3)c1	none (no result: EBV gp42 block)
O=c1oc2ccccc2nc1/C=C(\O)c1ccc(Br)cc1	EBV gp42 block 64
Cc1ccc(SCC(=O)N(C)CC(=O)Nc2cccc(F)c2)cc1	none (no result: EBV gp42 block)
Cc1ccc(CN2CCN(Cc3cnc(C)s3)CC2CCO)o1 (stereo unspecified)	none
Cc1ccc(C)c(S(=O)(=O)C(C#N)c2nc3ccccc3nc2N2CCCC2)c1 (stereo unspecified)	EBV gp42 block 110
CC(C)(C)NC(=O)c1sccc1C(=O)O	EBV gp42 block 100
Cc1cnn(C(=S)NCc2ccco2)c1	none
NC(=S)n1[nH]c(-c2ccc([N+](=O)[O-])cc2)c(N=Nc2ccc(O)cc2)c1=O	none
N=C1/C(=C\c2coc3ccccc3c2=O)C(=O)N=C2SC=CN12	MEX-5 binding inconclusive
C[C@@H](c1ccccc1)N1C[C@H]2CCCN2c2cc(Br)ccc2S1(=O)=O	GRK2 inh 41.0 (no result: MEX-5 binding, EBV gp42 block, T cell HTS)
CN(Cc1ccccc1)C(=O)COC(=O)COc1ccc(Cl)cc1	none (no result: MEX-5 binding, EBV gp42 block)
O=C(Nc1nnc(-c2ccccc2Cl)o1)c1cc2cc([N+](=O)[O-])ccc2s1	EBV gp42 block 68 (no result: Keap1 Nrf2 FP, GRK2 inh, MEX-5 binding, LANA DNA inh, T cell HTS)
COCC(=O)Nc1nc2n(n1)C(c1ccc(Cl)cc1)CC(c1ccc(OC)cc1)N2 (stereo unspecified)	none
O=C1CNC(=S)N1CCc1ccc(O)c(O)c1	MEX-5 binding -30 (no result: Keap1 Nrf2 FP, LANA DNA inh)
N=c1c(S(=O)(=O)c2ccc(Cl)cc2)cc2c(=O)n3ccccc3nc2n1CCc1ccccc1	MEX-5 binding -63 (no result: EBV gp42 block)
O=c1[nH]c(Nc2ccccc2)cc2cc(Br)ccc12	none (no result: EBV gp42 block)
Cc1ccc(O)c(O)c1	none (no result: Keap1 Nrf2 FP, LANA DNA inh, EBV gp42 block)
CCN(CC)c1ccc2c(-c3ccc(S(=O)(=O)O)cc3S(=O)(=O)[O-])c3ccc(=[N+](CC)CC)cc-3oc2c1	Keap1 Nrf2 FP 82, MEX-5 binding inconclusive, LANA DNA inh 121 (no result: EBV gp42 block)
CCc1cn(S(=O)(=O)c2ccccc2OC)nc1N	none
Cc1ccn2c(=O)nc(SCC(=O)Nc3cc(C)on3)nc2c1	MEX-5 binding -25.5 (no result: EBV gp42 block)
COCCn1c(C)cc(C(=O)CN2C(=O)NC3(CCCCCCC3)C2=O)c1C	T cell HTS 0.0
COc1ccc(CN2CCN(Cc3ccco3)CC2)c(OC)c1	none (no result: EBV gp42 block)
COc1ccc2c3c(cccc13)C(=O)CC2	Keap1 Nrf2 FP 164, MEX-5 binding inconclusive, LANA DNA inh 163 (no result: EBV gp42 block)
N=c1c(S(=O)(=O)c2ccc(Cl)cc2)cc2c(=O)n3ccccc3nc2n1C1CCCCC1	Keap1 Nrf2 FP 25, MEX-5 binding -46 (no result: EBV gp42 block)
Cn1nnnc1SCC1=C(C(=O)O)N2C(=O)[C@@H](NC(=O)[C@H](O)c3ccccc3)[C@H]2SC1	GRK2 inh 52
CC(C)(C)c1ccc(-c2nc(O)c(CC(=O)O)s2)cc1	GRK2 inh 51.0 (no result: Keap1 Nrf2 FP, LANA DNA inh)
Cc1c(N=C2Nc3cccc4cccc2c34)c(=O)n(-c2ccccc2)n1C	MEX-5 binding -41.1
Cc1cccc2c3nc4ccccc4nc3n(CCCN3C(=O)c4ccccc4C3=O)c12	EBV gp42 block 83 (no result: GRK2 inh, T cell HTS)
COc1ccc(N/C=C\C(=O)c2ccc(Br)cc2)cc1OC	none
Cn1c(CNC(=O)CNC(=O)c2ccc(F)cc2)cc(=O)n(C)c1=O	T cell HTS 0.0 (no result: EBV gp42 block)
CC1(OC(=O)c2cnc3ccccc3n2)C(=O)C=C2C=C(C3CC3)OC=C2C1=O (stereo unspecified)	MEX-5 binding -53 (no result: Keap1 Nrf2 FP, LANA DNA inh, EBV gp42 block)
CC(=O)NC1C(=O)N(CCN2CCOCC2)c2ccc(C)cc21 (stereo unspecified)	none (no result: EBV gp42 block)
CCc1ccc(NC(=O)CNC(=O)c2nn(-c3ccc(OC)cc3)c(=O)c3ccccc23)cc1	none (no result: EBV gp42 block)
CC(=O)OC[C@]12CC[C@H]3[C@@](C)(CC[C@H]4C(C)(C)CCC[C@]34C)[C@@H]1C[C@@H](C1=CC(=O)O[C@@H]1OC(C)=O)O2	T cell HTS 0.0 (no result: Keap1 Nrf2 FP, MEX-5 binding, LANA DNA inh, EBV gp42 block)
C/C(=N\NC(=O)c1cccc(S(=O)(=O)N2CCCC2)c1)c1ccc(F)cc1	none (no result: EBV gp42 block)
Cc1cccc(C2Nc3ccccc3C(=O)N2NC(=O)c2ccc([N+](=O)[O-])cc2)n1 (stereo unspecified)	MEX-5 binding -54.2
OC1(C#CCN2CCCC2)c2ccccc2-c2ccccc21	none
Cc1cc(Cl)ccc1NC(=O)COC(=O)CCNS(=O)(=O)c1ccccc1	T cell HTS 0.0 (no result: MEX-5 binding, EBV gp42 block)
CCN(CC)c1ccc(C=N/C(C#N)=C(\N)C#N)cc1	MEX-5 binding -109
CC(=O)Oc1cc2cccc(OC(C)=O)c(=O)c2c(OC(C)=O)c1OC(C)=O	MEX-5 binding -61.3
Cc1ccc(C)n1-c1ccc(C(=O)O)cc1	GRK2 inh 82, MEX-5 binding -50 (no result: Keap1 Nrf2 FP, LANA DNA inh)
CCCCOc1ccc(C2(C)NC(=O)NC2=O)cc1 (stereo unspecified)	none (no result: EBV gp42 block)
CC(Oc1ccccc1)C(=O)N1CCN(C(=O)C(C)Oc2ccccc2)CC1 (stereo unspecified)	none (no result: EBV gp42 block)
O=c1c2[nH]cnc2n(-c2cccc(F)c2)c(=O)n1Cc1ccccc1	none (no result: EBV gp42 block)
O=C(NN1CCOCC1)c1cc(-c2ccncc2)nc2ccccc12	none
CCOc1ccccc1-c1c2cc(O)c(=O)cc-2oc2cc(O)c(O)cc12	Keap1 Nrf2 FP active, LANA DNA inh 157.7, EBV gp42 block 153.3 (no result: GRK2 inh, MEX-5 binding, T cell HTS)
CCOC(=O)N1CC=C2C(C#N)=C(N)C(C#N)(C#N)[C@H](c3ccc(OCC)c(OCC)c3)[C@H]2C1	none
Cc1ccc2nc(-c3ccccc3)cn2c1	none
COC(=O)CCCC1=CC2=CC(=O)C(C)(OC(=O)C3CCCC3)C(=O)C2=CO1 (stereo unspecified)	MEX-5 binding -26.7
CSCC(C)N1CCC(n2nccc2NC(=O)CCCc2ccccc2)CC1 (stereo unspecified)	MEX-5 binding -64 (no result: EBV gp42 block)
CC(=O)Oc1ccc2c(c1)Oc1cc(OC(C)=O)ccc1C21OC(=O)c2ccccc21	Keap1 Nrf2 FP 14.8, LANA DNA inh 167.9, EBV gp42 block 94.8 (no result: MEX-5 binding)
COc1ccc(CCNC(=O)C2CCCN(c3nc4ccccc4s3)C2)cc1OC (stereo unspecified)	none (no result: EBV gp42 block)
Cc1cc(C)c2[nH]c(=O)c(CN(Cc3ccco3)C(=S)NCC3CCCO3)cc2c1 (stereo unspecified)	none
CC(=O)C1C(c2cccc(F)c2)NC(=O)NC1(O)C(F)(F)F (stereo unspecified)	none
NC(=S)NN=Cc1ccc(-c2ccc(S(=O)(=O)Nc3ncccn3)cc2)o1	Keap1 Nrf2 FP inconclusive, LANA DNA inh 73 (no result: MEX-5 binding, EBV gp42 block)
Cc1[nH][nH]c(=O)c1C(c1ccc(-c2ccc(Cl)cc2Cl)o1)c1c(C)[nH][nH]c1=O	none (no result: Keap1 Nrf2 FP, GRK2 inh, MEX-5 binding, LANA DNA inh, T cell HTS)
CCOc1ccc(CNc2nc3ccccc3n2C)cc1	none (no result: LANA DNA inh, EBV gp42 block)
Cn1cc(/C=N/n2cnc3scc(-c4ccc(Cl)cc4)c3c2=O)c2ccccc21	MEX-5 binding -27.5
COC(=O)c1ccc(COc2ccc(-c3nnn(CC(N)=O)n3)cc2)cc1	T cell HTS 0.0
